Test results as given in paper PMC4123212 (Chemistry & biology, 2014).

How the values were obtained:
Erk2^DS1 [1] = target: T1, Erk2^DS1 (Rattus norvegicus, UniProt P63086, C164L/Q103T); test: Activation inhibition assay; format: biochemical; conditions: Erk2^DS1, ATP 5 µM, bis-phosphorylated Erk2 by ELISA
Procedure, shortened: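 Erk2 variant preincubated 30 min at RT with ATP (5 µM) and titrated test compound (2% DMSO) in 50 mM MOPS pH 7.4, 10 mM MgCl2, 1 mM DTT, 0.001% Tween 20, 0.1 mg/mL BSA. MEK2 then added and incubated at RT; enzyme levels and times set by linearity. Quenched with 20 mM EDTA, plate-bound overnight at 4 °C, then anti-phospho-Erk2/HRP ELISA. EC50 from nonlinear regression; triplicates.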

Erk2^WT [2] = target: T2, Erk2^WT (Rattus norvegicus, UniProt P63086); test: Activation inhibition assay; format: biochemical; conditions: ELISA
Erk2^DS1 [3] = target: T1, Erk2^DS1; test: Activation inhibition assay; format: biochemical; conditions: Erk2^DS1, PhosTag-acrylamide PAGE
Procedure, shortened: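 This run uses the MOPS/MgCl2 activation setup (ATP 5 µM, 30 min compound preincubation at RT) but with tenfold more MEK2. Reactions were stopped in SDS loading buffer without EDTA. Erk2 phospho-forms were resolved by SDS-PAGE in gels containing 50 µM PhosTag-acrylamide and 100 µM MnCl2.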

[4] = target: GFP-tagged Erk2^DS1 in HEK293 cells (Rattus norvegicus, UniProt P63086, C164L/Q103T); test: In-cell activation inhibition, EGF-stimulated HEK293 cells; format: cell-based; conditions: 2 at 100-1000 nM, SB203580 1000 nM, immunoblot
Procedure, shortened: (§1)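 Low-passage HEK293 transiently transfected with GFP-Erk2 plasmid, split next day into 96-well format, serum-starved 24 h. Test compound added for 1 h at 37 °C (final 1% DMSO), then human EGF 50 ng/mL for 5 min at 37 °C. DMSO controls with and without EGF. Cells lysed by boiling in SDS loading buffer; SDS-PAGE, immunoblot for GFP and ppErk.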

[5] = target: GFP-tagged Erk2^WT in HEK293 cells (Rattus norvegicus, UniProt P63086); test: as above; format: cell-based; conditions: 2 at 100-1000 nM, SB203580 1000 nM, immunoblot
Procedure, shortened: as §1

phospho-Erk2^DS2 = phospho-Erk2^DS2 (Rattus norvegicus, UniProt P63086, C164L/Q103A); test: Phosphatase inhibition: DUSP6-mediated dephosphorylation; format: biochemical; conditions: phospho-Erk2^DS2, relative to apo enzyme, ELISA
phospho-Erk2^WT = phospho-Erk2^WT (Rattus norvegicus, UniProt P63086); test: as above; format: biochemical; conditions: ELISA
Erk2^WT [6] = target: T2, Erk2^WT; test: DUSP6 activation inhibition; format: biochemical; conditions: inhibitor 5 µM, 4-MUP turnover
Procedure, shortened: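 DUSP6 (140 nM) added for 1 h at RT, then 4-MUP (250 µM). Fluorescence read at Ex/Em 355/460 nm after 2 h at RT; Erk2-free wells used as background.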

Erk2^WT [7] = target: T2, Erk2^WT; conditions: Ki values reported previously, ref Hari et al., 2013; cited from earlier work
Erk2^DS1 (Q103T/C164L) = conditions: ref Hari et al., 2013; cited from earlier work
Erk2^DS2 (Q103A/C164L) = Erk2^DS2 (Q103A/C164L) (Rattus norvegicus, UniProt P63086, C164L/Q103A); conditions: ref Hari et al., 2013; cited from earlier work

Compound: C[S+]([O-])c1ccc(-c2nc(-c3ccncc3)c(-c3ccc(F)cc3)[nH]2)cc1 (centres unmarked) [SB203580]
- Inhibition of dual phosphorylation of Erk2's activation loop by MEK2 (Erk2^DS1 [1]): only a minimal effect
- Decrease in the amount of activation loop phosphorylated Erk2 (MEK2) (Erk2^WT [2]): neither 2 nor SB203580 lead to a significant decrease
- Formation of bis-phosphorylated Erk2 (MEK2) (Erk2^DS1 [3]): comparable levels of bis-phosphorylation
- Cellular Erk2 activation upon EGF stimulation [4]: had no effect
- Cellular Erk2 activation upon EGF stimulation [5]: not affected
- Effect on DUSP6-mediated dephosphorylation of the TxY motif (phospho-Erk2^DS2): enhanced the phosphatase activity of DUSP6
- Effect on DUSP6-mediated dephosphorylation (phospho-Erk2^WT): none of the inhibitors affected
- Effect on Erk2-mediated activation of DUSP6 (Erk2^WT [6]): none of these ligands affected
- Inhibition of wild type Erk2 (Erk2^WT [7]): very weakly inhibited
- Sensitivity of drug sensitive Erk2 mutant to inhibitor (Erk2^DS1 (Q103T/C164L)): highly sensitive
- Sensitivity of drug sensitive Erk2 mutant to inhibitor (Erk2^DS2 (Q103A/C164L)): highly sensitive
